An excerpt weighted towards active compounds, which were near 2.5% of everything screened.
ERAP1 HTS inh: human ERAP1 aminopeptidase inhibitors, primary screen, biochemical, single point, plate reader; Endoplasmic reticulum aminopeptidase 1 (Homo sapiens), Q9NZ08; recombinant ERAP1, Leu-AMC fluorescence, 60 min; inhibition, % at 10.7 µM; actives 0.15% (n = 340,000); AID 652197, 2013;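 active = mean replicate inhibition of at least 30%, or all replicates individually reaching that 30% level; inactive = mean below 30% and not every replicate reaching it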;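 note: 0% = neutral control wells and 100% = L-leucinethiol positive control wells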
E-selectin induc: E-selectin induction in HUVECs, primary screen, imaging, HUVEC, immunofluorescence imaging, single point; P16581; normalized: neutral wells 0, TNF-alpha wells 100; activation, % at 7.58 µM; actives 0.37% (n = 260,000); AID 686992, 2013;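 active = mean E-selectin-positive cell signal at least 10% of the positive control, reached in at least 60% of replicates, without over 20% cell loss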
Target sequence (P16581 whole entry, looked up): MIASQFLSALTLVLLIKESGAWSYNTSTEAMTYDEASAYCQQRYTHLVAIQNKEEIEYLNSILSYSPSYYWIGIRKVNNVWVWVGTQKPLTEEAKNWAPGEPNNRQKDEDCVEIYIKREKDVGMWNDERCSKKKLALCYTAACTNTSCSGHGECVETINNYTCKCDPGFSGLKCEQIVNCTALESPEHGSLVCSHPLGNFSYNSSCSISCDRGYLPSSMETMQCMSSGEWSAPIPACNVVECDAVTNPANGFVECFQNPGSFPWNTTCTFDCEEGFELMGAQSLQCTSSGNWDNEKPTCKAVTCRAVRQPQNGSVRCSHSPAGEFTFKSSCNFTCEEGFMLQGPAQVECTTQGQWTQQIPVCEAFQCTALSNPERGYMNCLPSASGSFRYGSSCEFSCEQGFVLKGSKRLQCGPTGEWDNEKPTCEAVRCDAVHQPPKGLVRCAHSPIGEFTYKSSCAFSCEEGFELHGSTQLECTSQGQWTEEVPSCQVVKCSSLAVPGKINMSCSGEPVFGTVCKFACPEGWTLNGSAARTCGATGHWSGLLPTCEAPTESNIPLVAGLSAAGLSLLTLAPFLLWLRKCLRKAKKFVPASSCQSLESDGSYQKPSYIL
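Test system – human umbilical vein endothelial cells (HUVEC), E-selectin induction · Input – 3,000 HUVEC seeded per well · Buffer or medium – EGM-2, gelatin · Compound dosing – single-point compound dose · Detection – immunofluorescence imaging · Measure – percent E-selectin-positive cells · Controls – TNF-alpha high, DMSO low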
DENV2 CPE: inhibitors of DENV2 cytopathic effect, primary screen, cell-based, plate reader, single concentration; DENV2-infected cells, cytopathic effect rescue; actives 1.7% (n = 350,000); CPE inhibition, % at 9.99 µM; in the data active = CPE inhibition above about 20%, passing the limit was not always enough; tested in BHK-21 cells;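 note: 0% = median of neutral control wells and 100% = median of positive control wells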
SIRT5 inh: SIRT5 desuccinylase inhibitors, primary screen, biochemical, fluorescence imaging, single point, set 5; AID 652115, 2013; Purified SirT5, succinyl-peptide AMC, trypsin-coupled fluorescence; inhibition, % at 15 µM; actives 1.1% (n = 330,000); in the data active = inhibition above about 15%
PglD DTNB: C. jejuni PglD acetyltransferase inhibitors, primary screen, biochemical, DTNB colorimetric, single point. purified PglD enzyme, DTNB colorimetric CoA detection. inhibition, % at 12.5 µM. AID 602405, 2012. actives 0.098% (n = 360,000); in the data active = inhibition above about 16%, passing the limit was not always enough
The depositor's hits bear a star; ! = not active in a repeat.

How did CCc1nn(CCCC(=O)N2CCC(C)CC2)c(=O)c2cc3occc3n12 do in these assays?
ERAP1 HTS inh: 0.5; DENV2 CPE: 5.8; SIRT5 inh: 0.6; PglD DTNB: 3.5

What do the screens show for `O=S(=O)(c1ccccc1F)N1CCCCN2[C@H](CO)[C@H](c3ccc(-c4ccccc4)cc3)[C@H]2C1`?
ERAP1 HTS inh: 0.3; E-selectin induc: 0.0; DENV2 CPE: 33.9*; SIRT5 inh: 3.5; PglD DTNB: 2.2

Results for COCc1cn(CC[C@@H]2CC[C@H](NC(=O)Nc3ccc(F)cc3)[C@H](CO)O2)nn1 ?
ERAP1 HTS inh: 1.3; E-selectin induc: 1.4; DENV2 CPE: 4.8; SIRT5 inh: 0.0; PglD DTNB: -3.0

What do the screens show for `O=S(=O)(/N=C(\[O-])C[n+]1ccccc1)c1ccc(Cl)cc1`?
E-selectin induc: 6.5; SIRT5 inh: -1.7

What do the screens show for `Cc1noc(C)c1NC(=O)Nc1cccc2c1O[C@@H](CN(C)Cc1ccc(Oc3ccccc3)cc1)[C@@H](C)CN([C@H](C)CO)C2=O`?
ERAP1 HTS inh: -0.8; E-selectin induc: -0.1; DENV2 CPE: -2.6; SIRT5 inh: 37.1*; PglD DTNB: -0.6

What do the screens show for `Cc1cc(C)c2nc(N3C(=O)C(O)=C(C(=O)c4ccco4)C3c3ccc(O)cc3)sc2c1` (stereo not drawn)?
ERAP1 HTS inh: 3.0; DENV2 CPE: 5.0; SIRT5 inh: 17.4*; PglD DTNB: -3.6

What do the screens show for `Cc1nc(C(=O)NC2CCOCC2)sc1C1(C)CC(c2ccccc2)=NO1` (stereo not drawn)?
ERAP1 HTS inh: -3.4; E-selectin induc: 0.0; DENV2 CPE: -13.6; PglD DTNB: -2.1

How did COc1ccc(C2C3=C(CCCC3=O)N(CC(=O)O)C3=C2C(=O)CCC3)cc1Cl do in these assays?
ERAP1 HTS inh: 30.9*; DENV2 CPE: 7.3; SIRT5 inh: -23.5; PglD DTNB: -5.1

How did CC(C)CC#Cc1cnc2c(c1)C(=O)N([C@@H](C)CO)C[C@@H](C)[C@H](CN(C)Cc1ccccc1)O2 do in these assays?
ERAP1 HTS inh: -0.7; E-selectin induc: 0.0; DENV2 CPE: 5.7; SIRT5 inh: 6.4; PglD DTNB: -1.5

What do the screens show for `C[C@H](CO)N1C[C@H](C)[C@H](CN(C)Cc2cccc(F)c2)Oc2ncc(C#C[C@@H](C)O)cc2C1=O`?
ERAP1 HTS inh: -4.7; E-selectin induc: 0.6; DENV2 CPE: 17.5; SIRT5 inh: 24.1*; PglD DTNB: -4.4

Results for OC[C@H]1[C@H]2c3ccccc3NC[C@H]2N1CC1CCOCC1 ?
ERAP1 HTS inh: -3.4; E-selectin induc: 0.5; DENV2 CPE: 21.1*; SIRT5 inh: -2.7; PglD DTNB: 6.1

Results for COc1ccc(NC(=O)Nc2ccc3c(c2)C(=O)N([C@@H](C)CO)C[C@@H](C)[C@@H](CN(C)C(=O)Nc2ccc(C(F)(F)F)cc2)O3)cc1 ?
ERAP1 HTS inh: -0.8; E-selectin induc: -2.1; DENV2 CPE: inconclusive; SIRT5 inh: 16.5*; PglD DTNB: 11.3

What do the screens show for `COc1ccc(-n2sc3ccccc3c2=O)cc1`?
ERAP1 HTS inh: 75.4*; E-selectin induc: 0.0; DENV2 CPE: -3.8; SIRT5 inh: -8.0; PglD DTNB: 8.7

What do the screens show for `Cc1cc(C)n(CCCC(=O)O)n1`?
ERAP1 HTS inh: -1.4; DENV2 CPE: -1.4; SIRT5 inh: 0.9; PglD DTNB: 2.3

Results for COc1ccc(S(=O)(=O)N(C)C[C@@H]2OCCCC[C@H](C)Oc3ccc(NS(=O)(=O)c4ccc(C)cc4)cc3C(=O)N([C@@H](C)CO)C[C@@H]2C)cc1 ?
ERAP1 HTS inh: -2.2; E-selectin induc: -0.2; DENV2 CPE: 14.6; SIRT5 inh: 20.2*; PglD DTNB: 1.9

What do the screens show for `O=C(NC1CCN(Cc2ccccc2)CC1)c1ccc(CS(=O)c2ccccc2Cl)o1` (stereo not drawn)?
ERAP1 HTS inh: -4.4; E-selectin induc: -0.2; DENV2 CPE: 70.4*; PglD DTNB: 6.7

What do the screens show for `CN(C)C(=O)C[C@@H]1CC[C@H]2[C@@H](COC[C@@H](O)CN2C(=O)c2ccncc2)O1`?
E-selectin induc: -0.1; DENV2 CPE: 2.8; PglD DTNB: 1.2

Results for Cc1[nH]c(=S)[nH]c(=O)c1Cc1ccc(OCC(C)C)cc1 ?
ERAP1 HTS inh: -1.4; DENV2 CPE: -0.4; SIRT5 inh: -1.8

Results for COCC#Cc1ccc([C@@H]2[C@H]3CN(S(=O)(=O)c4ccccc4F)CCCCN3[C@H]2CO)cc1 ?
ERAP1 HTS inh: -0.6; E-selectin induc: -0.5; DENV2 CPE: 32.7*; SIRT5 inh: -1.9; PglD DTNB: -0.2

What do the screens show for `C[C@@H]1CN([C@H](C)CO)C(=O)c2cc(-c3ccccc3)cnc2O[C@H]1CN(C)C(=O)c1cccnc1`?
ERAP1 HTS inh: 1.1; E-selectin induc: 1.7; DENV2 CPE: -2.6; SIRT5 inh: 3.2

What do the screens show for `CC(C)NC(=O)Nc1cccc2c1O[C@@H](CN(C)Cc1ccc(Cl)c(Cl)c1)[C@@H](C)CN([C@H](C)CO)C2=O`?
ERAP1 HTS inh: -1.6; E-selectin induc: 44.1*; DENV2 CPE: -2.0; SIRT5 inh: -6.7; PglD DTNB: -9.0

What do the screens show for `CC(NC(=O)COc1cccc(Br)c1)C(=O)O` (stereo not drawn)?
ERAP1 HTS inh: 2.1; DENV2 CPE: -5.1; SIRT5 inh: -0.2

What do the screens show for `C[C@H](CO)N1C[C@H](C)[C@@H](CN(C)Cc2ccccc2)Oc2c(NC(=O)C3CCCCC3)cccc2C1=O`?
ERAP1 HTS inh: 0.4; E-selectin induc: 0.1; DENV2 CPE: -11.4; SIRT5 inh: 17.6*!; PglD DTNB: 4.4

How did Cc1ccc(Cl)cc1NC(=O)COc1ccccc1 do in these assays?
ERAP1 HTS inh: 1.9; DENV2 CPE: 0.2; SIRT5 inh: -6.1; PglD DTNB: -6.6

How did Cc1ccc(S(=O)(=O)N[C@@H]2CC[C@H](CC(=O)NCc3ccc(Cl)c(Cl)c3)O[C@H]2CO)cc1 do in these assays?
ERAP1 HTS inh: -4.4; E-selectin induc: 0.8; DENV2 CPE: 21.7*; SIRT5 inh: 3.0; PglD DTNB: -0.5

Results for Cc1ccc(S(=O)(=O)Nc2ccc3c(c2)C(=O)N([C@@H](C)CO)C[C@@H](C)[C@@H](CN(C)Cc2ccc(Cl)c(Cl)c2)OCCCC[C@@H](C)O3)cc1 ?
ERAP1 HTS inh: -2.9; DENV2 CPE: 0.0; SIRT5 inh: 17.4*; PglD DTNB: -1.5

What do the screens show for `COc1cc(CN2CCC(C(=O)NC(C)(C)C)CC2)ccc1OCc1ccccc1`?
ERAP1 HTS inh: 2.8; DENV2 CPE: -3.2; SIRT5 inh: -3.3; PglD DTNB: -4.3

What do the screens show for `Cc1ccc(S(=O)(=O)Nc2ccc3c(c2)CC(=O)N([C@H](C)CO)C[C@H](C)[C@H](CN(C)Cc2ccc(-c4ccccc4)cc2)O3)cc1`?
ERAP1 HTS inh: -1.2; E-selectin induc: 0.3; DENV2 CPE: -5.5; SIRT5 inh: 3.0; PglD DTNB: 1.5

How did COCCn1nnnc1C(c1cc2cc(C)ccc2[nH]c1=O)N1CCN(C2CCCCC2)CC1 (stereo not drawn) do in these assays?
ERAP1 HTS inh: 7.5; DENV2 CPE: 29.7*; SIRT5 inh: 3.0; PglD DTNB: -5.1

What do the screens show for `CCC(=O)Nc1ccc2c(c1)C(=O)N(C)C[C@H](OC)[C@@H](C)CN(Cc1ccccc1OC)[C@H](C)CO2`?
ERAP1 HTS inh: -0.3; E-selectin induc: 0.0; DENV2 CPE: -3.3; SIRT5 inh: 1.4; PglD DTNB: 4.5

How did CC1CC(C)CN(S(=O)(=O)c2ccc3c(c2)oc(=O)n3CC(=O)NCc2cccnc2)C1 (stereo not drawn) do in these assays?
E-selectin induc: -0.6; DENV2 CPE: -4.1; SIRT5 inh: 22.4*
